The list is not random: actives were taken first. Their share in the collection is about 1.3%.
JMJD2C inh – inhibitors of human GASC-1 (JMJD2C) demethylase; inhibition, % at 2.35 µM; 330,000 tested, 0.069% active; GST-JMJD2C(1-420) H3K9me3 demethylation, DELFIA europium; Q9H3R0;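 active means more than half of a compound's replicate wells show inhibition beyond 50%, single wells judged on their own value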;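 further: signal counts dimethyl H3K9 product captured on neutravidin plate; 0% = median of DMSO wells and 100% = 0.3 times that DMSO median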
EP2 antag – EP2 receptor (human) inhibition; P43116; AID 1422; C6 glioma cells expressing human EP2, cAMP TR-FRET; cells stimulated with saturating PGE2; 260,000 tested, 0.52% active; inhibition, % at 25 µM;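 active means percent inhibition above 40 after rounding to a whole number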;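 further: rat C6 glioma host cells with rolipram phosphodiesterase inhibitor present; the protocol text gives 20 µM as final concentration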
Target sequence (P43116 whole entry, looked up): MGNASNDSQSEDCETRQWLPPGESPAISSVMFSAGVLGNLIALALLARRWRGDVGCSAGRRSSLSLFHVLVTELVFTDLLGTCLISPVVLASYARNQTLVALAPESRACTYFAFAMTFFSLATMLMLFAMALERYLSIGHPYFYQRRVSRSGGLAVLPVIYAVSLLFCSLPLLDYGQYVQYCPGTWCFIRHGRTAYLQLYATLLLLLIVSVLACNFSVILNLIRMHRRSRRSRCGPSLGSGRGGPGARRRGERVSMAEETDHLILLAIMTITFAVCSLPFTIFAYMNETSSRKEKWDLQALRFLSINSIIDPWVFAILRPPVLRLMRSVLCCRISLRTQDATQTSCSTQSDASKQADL
NR2E3 ag-1 – agonists of human NR2E3 nuclear receptor | CHO-S Gal4-NCOR/VP16-NR2E3 two-hybrid, luciferase | inhibition of corepressor binding, % at 3.98 µM | 360,000 tested, 0.35% active | AID 602229;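 active means inhibition above the mean of all tested compounds plus 3 SD, cut at about 70% in these data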;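 further: 0% = DMSO with NR2E3 transfected cells and 100% = cells lacking NR2E3 construct; higher means lower luciferase signal from less NR2E3 corepressor binding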
EP2 modulator – modulates human prostaglandin E2 receptor EP2 signaling | P43116 | EP2-expressing cells, cAMP HTRF FRET, PGE2 co-stimulation | induction, % at 25 µM | 260,000 tested, 0.83% active;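 active means compounds whose cAMP rise, as percent of the full-agonist control response, exceeds 60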;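 further: rat C6 glioma line stably carrying human EP2 under a CMV promoter; the protocol text gives 20 µM as final concentration; 100% = response of wells given 1 µM PGE2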
NR2E3 ag-2 – activates human photoreceptor nuclear receptor NR2E3; Q9Y5X4; GST-NR2E3/biotin-RetCOR TR-FRET, 1536-well; inhibition of corepressor binding, % at 4.78 µM; 320,000 tested, 0.12% active;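 active means percent inhibition above the cutoff of mean plus 3 SD of all tested compounds, set per screening campaign, cut at about 20% in these data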;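 further: 0% = DMSO wells and 100% = biotin wells as full block of FRET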
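Test system – NR2E3–RetCOR corepressor complex · Quantity – NR2E3 fusion 1.35 nM · Buffer or medium – Tris pH 7.5 · Incubation – Compound–protein incubation for 5 h at 4 °C · Technique – TR-FRET, Eu(K)-anti-GST donor, streptavidin-D2 acceptor, ex 340, em 617/671 nm · Evaluation – percent inhibition of 671/617 nm emission ratio versus biotin and DMSO controls · Plate – 1536-well format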
Furin inh – inhibitors of human furin; P09958; purified furin, fluorogenic substrate cleavage; inhibition, % at 20 µM or 30 µM; 220,000 tested, 0.061% active; in the data active means inhibition above about 25%
NR2E3 ag confirm – confirmation of human NR2E3 agonists; 2,300 tested, 51% active; AID 624378; CHO-S mammalian two-hybrid NR2E3-NCOR, luciferase luminescence; inhibition, % at 3.98 µM; shares compounds with NR2E3 ag-1;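 active means average inhibition above a cutoff equal to the mean inhibition of all tested compounds plus one SD, cut at about 70% in these data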;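 further: 0% = DMSO in NR2E3 cells and 100% = DMSO in cells lacking NR2E3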
VP16 counter – reduces GAL4-VP16 reporter signal in NR2E3 counterscreen; shares compounds with NR2E3 ag-1; CHO-S GAL4-VP16 luciferase reporter, luminescence; inhibition, % at 3.98 µM; 2,300 tested, 29% active; AID 624379;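 active means mean inhibition above a cutoff equal to the average over all tested compounds plus one standard deviation, cut at about 70% in these data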;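 further: luciferase from a UAS reporter driven by GAL4-VP16 transactivation; 0% = DMSO with VP16-transfected cells and 100% = DMSO with cells lacking VP16; higher means less reporter light so more repression of VP16 activity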
Starred values were filed as active, the others as inactive; · = no result given.

SMILES	JMJD2C inh	EP2 antag	NR2E3 ag-1	EP2 modulator	NR2E3 ag-2	Furin inh	NR2E3 ag confirm	VP16 counter
COc1cccc(CNc2nc(NCC3CC3)nc3ccsc23)c1	·	·	84*	·	·	·	41	41
COc1cccc(CNc2nc(NCC3CC3)nc3ccsc23)c1OC	·	·	22	·	·	·	·	·
CCOC(=O)N1CCC(NC(=O)C2CCCN(Cc3nc(-c4cccc(Cl)c4)oc3C)C2)CC1 (stereo unspecified)	7	11	84*	-29	0	-28	88*	65
OC1(c2ccc(F)cc2)COC2(CCN(c3c4c(nc5ncnn35)CCC4)CC2)C1 (stereo unspecified)	·	·	·	3	·	·	·	·
Cc1ccc2oc(/N=C(\N)NC(=O)C(C)(C)C)nc2c1	-12	10	91*	45	3	-8	92*	66
COc1cc(/C=C2\SC(=S)N(NS(=O)(=O)c3ccccc3)C2=O)ccc1O	15	16	8	10	-9	2	·	·
CCOC(=O)c1c(NC(=O)Cn2c(C)nc3ccccc32)sc2c1CCC2	1	12	-34	43	-1	-18	·	·
O=C(Nc1ccc(Cc2ccncc2)cc1)c1ccc(S(=O)(=O)N2CCOCC2)cc1	27	15	53	-17	-1	-9	58	57
S=C(NN=C(c1ccccc1)c1ccccn1)N(Cc1ccccn1)Cc1ccccn1	·	·	92*	·	·	·	100*	79*
O=C(O)C1(c2ccccc2)CCN(S(=O)(=O)c2ccc(Cl)cc2)CC1	-47	·	-14	·	2	·	·	·
Cc1ccc(-c2csc(N3CCC(NS(=O)(=O)c4ccc5c(c4)OCCO5)CC3)n2)cc1	2	11	89*	-45	0	-30	99*	89*
Cn1c(=O)c(C#N)c(-c2ccc(F)cc2)c2cc(C(=O)c3cc(Cl)cc(Cl)c3O)cnc21	2	9	94*	-43	-1	-21	100*	94*
CC1CCN(c2nc3c(c(=O)[nH]2)CN(Cc2cnn(C)c2)CC3)CC1	·	4	·	4	·	·	·	·
O=[N+]([O-])c1nn(-c2ccc3c(c2)OCCO3)n(O)c1=Nc1ccccc1	9	3	95*	5	2	5	83*	77*
CCOc1cc(S(=O)(=O)NCc2ccncc2)ccc1Cl	1	8	88*	-17	4	-12	97*	87*
CC(=O)N1c2ccc(S(=O)(=O)N3CCC(C(=O)N4CCN(c5ccc(Cl)cc5)CC4)CC3)cc2CC1C (stereo unspecified)	29	·	65	·	2	·	77*	68
Cc1ccc(NS(=O)(=O)c2cc(Br)cnc2N)c(Cl)c1	-6	·	-11	·	2	·	·	·
CCN1/C(=C/c2ccc3cc(C)ccc3[n+]2CC)Sc2ccc(C)cc21	·	14	·	-62	·	·	·	·
CCN(CC)CCNC(=O)C(=O)Nc1cc2c3c(c1)CCC(=O)N3CCC2	-1	·	75*	·	0	·	-9	-14
Cc1ccc(CN2CC(C(=O)Nc3nc(C)cs3)CC2=O)cc1 (stereo unspecified)	·	·	9	·	·	·	·	·
CN(Cc1cccc2cnccc12)C(=O)c1cc(COc2ccc(F)cc2F)on1	-7	·	72*	·	·	·	54	55
CC(=O)O[C@@H]1CC2C(C)(CC[C@H](O)C2(C)C)C2CC[C@]3(C)C(=CC(=O)O[C@H]3c3ccoc3)C21C (stereo partly specified)	·	14	·	-4	·	·	·	·
CN(C)S(=O)(=O)Oc1cccc(C(=O)Nc2ccc(Cl)cc2)c1	1	15	60	-54	1	-12	30	7
CCN1/C(=C/c2ccc3cc(C)ccc3[n+]2CC)Sc2ccccc21	-14	55*	91*	-71	-25	25	99*	89*
O=C(O)CCCn1cc(NC(=O)c2cccc(F)c2)cn1	-3	8	-15	12	-2	-17	·	·
SMILES	JMJD2C inh	EP2 antag	NR2E3 ag-1	EP2 modulator	NR2E3 ag-2	Furin inh	NR2E3 ag confirm	VP16 counter
S=C1NCN(Cc2cccnc2)CN1	109	3	0	-4	1	-27	·	·
COc1ccc(-n2ncc3c(N(C)C4CCCCC4)ncnc32)cc1	-1	·	79*	·	9	·	60	38
CCOc1cc(C(=O)Nc2nncs2)cc(OCC)c1OCC	·	9	·	-10	·	·	·	·
CC(C)(C)C1CCN(CC(O)c2ccc3c(c2)CCCN3S(C)(=O)=O)CC1 (stereo unspecified)	·	3	·	-34	·	·	·	·
CC1(C(=O)Nc2ccc3c(c2)OCO3)CCN1C(=O)Cc1ccc(-c2ccccc2)cc1 (stereo unspecified)	·	·	94*	·	·	·	97*	84*
Cc1ccccc1Nc1c(-c2cccnc2)nc2ccccn12	-5	4	27	3	4	-6	·	·
CCN(CC)CCOC(=O)/C=C/c1ccccc1	-3	14	1	-22	1	-4	·	·
O=C(Nc1ccccc1C(=O)Nc1nnc(C(F)(F)F)s1)c1ccccc1Cl	6	16	100*	-16	2	-16	101*	93*
CC(=O)C1CC(CC(=O)N2CCC3(CC2)NC(=O)c2ccccc2O3)C1(C)C (stereo unspecified)	·	·	·	-9	·	·	·	·
COc1cc(C(=O)NCCOc2cc(C)ccc2C(C)C)cc(OC)c1OC	13	·	56	·	1	·	38	31
COc1cccc2c1OC[C@@H](CO)[C@H]2N(C)C(=O)Nc1ccc(Cl)cc1Cl	1	·	49	-24	3	-27	11	30
CCC(C)(C)NC(=O)CN(C(=O)CCC(=O)Nc1ccccn1)c1ccc(F)cc1	·	8	·	-9	·	·	·	·
O=C(Cc1ccc(F)cc1)N1CCC[C@H]1Cn1nc(-c2ccc3c(c2)OCCO3)ccc1=O	·	·	·	-87	·	·	·	·
C/C(=N\NC(=S)Nc1cccc(C)c1)c1ccccc1	7	10	71*	7	-2	-9	-18	-78
Cc1cc(-c2cncnc2C2CCN(C(=O)c3ccc4c(c3)OCCO4)CC2)on1	·	·	·	-4	·	·	·	·
CCOC(=O)N=Nc1c(O)n(CC(=O)OC)c2ccccc12	-27	1	2	-1	-1	10	·	·
CCSc1nsc(NC(=O)Nc2cccc(F)c2)n1	2	·	93*	·	3	·	99*	84*
O=S(=O)(c1ccc(Cl)cc1)N1CCN(c2ncnc3sccc23)CC1	0	·	95*	·	·	·	94*	72*
CCCOc1ccc(CSc2nc3ccccc3[nH]2)cc1	-2	·	74*	-32	5	-4	74*	44
COc1ccc(S(=O)(=O)Nc2ccc(Cc3ccncc3)cc2)cc1OC	-3	·	61	·	1	·	72*	67
Cn1c(=O)n(Cc2ccccc2F)c2ccccc21	17	8	4	30	1	-9	·	·
CC1Cc2ccccc2N1C(=O)CN1CCC(n2nnc3cc(C(F)(F)F)ccc32)CC1 (stereo unspecified)	5	11	53	-30	2	-16	37	16
CC(C)(NO)/C(=N/O)c1ccc(Br)cc1	-5	8	48	46	2	-16	13	-9
